In ChEMBL document CHEMBL1221192, “Using substrate engineering to harness enzymatic promiscuity and expand biological catalysis” (Nat Chem Biol, 2006) one finds Km, kcat and kcat/Km data, which are given here for one protein.

Series [1] has as its target LACTOSE, ANHYDROUS
Put plainly: (§1) Activity at Neisseria meningitidis lgtC by UV-VIS spectroscopy. The method, boiled down: (§2)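 Continuous coupled assay: UDP release from LgtC-catalysed galactose transfer (UDP-Gal donor) coupled to NADH oxidation, followed at 340 nm (ε = 6.22 mM–1cm–1) in a temperature-controlled spectrophotometer. Initial rates were fitted directly to obtain kinetic parameters (kcat, Km, kcat/Km).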

Substrate in series [2]: O=C(OC[C@H]1O[C@@H](O)[C@@H](O)[C@@H](O)[C@@H]1O)c1ccccc1
The series is described as §1. The method, boiled down: as §2

Substrate in series [3]: OC[C@H]1O[C@@H](O[C@H]2[C@H](O)[C@@H](O)[C@H](OCc3ccccc3)O[C@@H]2CO)[C@H](O)[C@@H](O)[C@@H]1O
The description is as §1. The method, boiled down:
as §2

Substrate in series [4]: O[C@@H]1[C@@H](O)[C@H](OCc2ccccc2)OC[C@H]1O
Described as §1. The method, boiled down:
as §2

Substrate in series [5]: CCCCCCCCO[C@@H]1OC[C@@H](O)[C@H](O)[C@H]1O
Put plainly: (§3) Ratio of Kcat to Km for Neisseria meningitidis lgtC. A digest of the protocol:
as §2

Substrate in series [6]: CCCCCCCCO[C@@H]1O[C@H](CO)[C@@H](O)[C@H](O)[C@H]1O
Described as §3. A digest of the protocol: as §2

Substrate in series [7]: CCCCCCCCO[C@@H]1O[C@H](CO)[C@H](O)[C@H](O)[C@H]1O
The series is described as §3. The method, boiled down: as §2

In series [8] the target is LACTOSE, ANHYDROUS
The description is as §3. A digest of the protocol:
as §2

Substrate in series [9]: O=C(OC[C@H]1O[C@@H](O)[C@@H](O)[C@@H](O)[C@@H]1O)c1ccccc1
The description is as §3. The method, boiled down: as §2

Substrate in series [10]: O=C(O[C@@H]1CO[C@@H](O)[C@H](O)[C@H]1O)c1ccccc1
The description is as §3. A digest of the protocol:
as §2

Substrate in series [11]: O=C[C@H](O)[C@@H](O)[C@@H](O)[C@H](O)CO
The description is as §3. The method, boiled down:
as §2

Substrate in series [12]: O=C[C@H](O)[C@@H](O)[C@H](O)CO
The description is as §3. A digest of the protocol: as §2

Substrate in series [13]: OC1OC[C@@H](O)[C@@H](O)[C@@H]1O
Described as §3. A digest of the protocol: as §2

Substrate in series [14]: OC[C@H]1OC(O)[C@@H](O)[C@@H](O)[C@@H]1O
The series is described as §3. The method, boiled down: as §2

Substrate in series [15]: OC[C@H]1OC(O)[C@H](O)[C@@H](O)[C@@H]1O
The description is as §3. The method, boiled down: as §2

Substrate in series [16]: OC[C@H]1OC(O)[C@H](O)[C@H](O)[C@@H]1O
The series is described as §3. The method, boiled down: as §2

Substrate in series [17]: OC[C@H]1O[C@@H](O[C@H]2[C@H](O)[C@@H](O)[C@H](OCc3ccccc3)O[C@@H]2CO)[C@H](O)[C@@H](O)[C@@H]1O
Described as §3. A digest of the protocol:
as §2

Substrate in series [18]: O[C@@H]1[C@@H](O)[C@H](OCc2ccccc2)OC[C@H]1O
The description is as §3. A digest of the protocol: as §2

Substrate in series [19]: O[C@@H]1[C@H](O)[C@@H](O)OC[C@H]1O
Described as §3. A digest of the protocol: as §2

Substrate in series [20]: O[C@H]1[C@H](O)[C@@H](O)[C@H](O)[C@@H](O)[C@H]1O
The description is as §3. The method, boiled down: as §2

B1: Alpha 1,4 galactosyltransferase (Neisseria meningitidis), Q8KHJ3 (protein)
chain: MDIVFAADDNYAAYLCVAAKSVEAAHPDTEIRFHVLDAGISEANRAAVAANLRGGGNIRFIDVNPEDFAGFPLNIRHISITTYARLKLGEYIADCDKVLYLDIDVLVRDSLKPLWDTDLGDNWLGACIDLFVERQNAYKQKIGMADGEYYFNAGVLLINLKKWRQHDIFKMACEWVEQYKDVMQYQDQDILNGLFKGGVCYANSRFNFMPTNDAFMANRFASRHTDPLYRDRTYTAMPVAVSHYCGPAKPWHRDCTAWGAERFTELAGSLTSVPEEWRGKLAVPHRVFPTKRMLQRWRRKLSARFLRKIY
Broadly, the Km is the substrate concentration at which the rate is half of its maximum. As a reminder, the kcat is the maximal rate divided by the concentration of active sites. As a reminder, the kcat/Km is the second-order rate constant that governs catalysis at low substrate concentration. For the protein B1, the Km was 40 mM in series [1], 30 mM in series [2], 35 mM in series [3] and 15 mM in [4]. Moreover, the turnover number (kcat) was determined as 160 s⁻¹ in [1], 2.5 s⁻¹ in series [2], 1 s⁻¹ in series [3] and 10 s⁻¹ in series [4]. Also, the catalytic efficiency (kcat/Km) in series [5] is 367 M⁻¹ s⁻¹; in series [6], 23.3 M⁻¹ s⁻¹; in series [7], 63.3 M⁻¹ s⁻¹; in [8] it was 4000 M⁻¹ s⁻¹; in series [9], 83.3 M⁻¹ s⁻¹; in series [10], 200 M⁻¹ s⁻¹. The catalytic efficiency (kcat/Km) worked out at 5 M⁻¹ s⁻¹ in series [11]; 30 M⁻¹ s⁻¹ in [12]; 1.67 M⁻¹ s⁻¹ in series [13]; 5 M⁻¹ s⁻¹ in [14]; 3.33 M⁻¹ s⁻¹ in series [15]; 0.833 M⁻¹ s⁻¹ in series [16]. Moreover, the specificity constant (kcat/Km) in [17] is 28.3 M⁻¹ s⁻¹; in series [18], 667 M⁻¹ s⁻¹; in series [19], 5 M⁻¹ s⁻¹; in series [20] it was 3.33 M⁻¹ s⁻¹.
